# PGC1a acetyl inh – lowers PGC1a acetylation signal in U2OS cells; AlphaScreen anti-acetyl-lysine; with virally co-expressed GCN5 acetyltransferase; inhibition, % at 15.6 µM; 350,000 compounds, 0.17% hits; AID 651687;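 active = every replicate shows inhibition of at least 40%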;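 also: 0% = neutral control wells and 100% = positive control wells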
# Vif imaging – inhibitors of HIV Vif. HEK293T cells, Vif self-association by quenched fluorescence, imaging, 24 h. inhibition, % at 7.49 µM. 340,000 compounds, 0.35% hits. AID 602346; in the data active = inhibition above about 50%, passing the limit was not always enough
# rRNA inh HTS – inhibitors of bacterial rRNA selective over humanized ribosomes | E. coli WT GFP vs humanized-ribosome RFP mutants, fluorescence, 24 h; stronger effect = lower value; DMSO median 0, no signal -100 | GFP signal change (wild-type ribosome), % (concentration not given with the values) | 350,000 compounds, 1.6% hits;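 active = significant combined selectivity score with lowered wild-type GFP, culture density cut under 30%, mutant RFP and density less affected; inactive = any of these conditions unmet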
# PglD DTNB – blocks C. jejuni PglD acetyltransferase activity. purified PglD enzyme, DTNB colorimetric CoA detection. inhibition, % at 12.5 µM. 360,000 compounds, 0.098% hits. AID 602405; in the data active = inhibition above about 16%, passing the limit was not always enough
# Cneo AK release – Cryptococcus neoformans lysis via adenylate kinase release; C. neoformans lysis, adenylate kinase release luminescence, 4 h; normalised: neutral wells 0, clomiphene wells 100; lysis activity, % at 15 µM; 360,000 compounds, 0.2% hits;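 active = mean lysis activity across replicates of at least 80%, whatever share of replicates individually reach that level; inactive = mean lysis activity below 80%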
#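 Test system: log-phase Cryptococcus neoformans yeast cells. Input: 5 × 10^6 yeast cells/mL. Medium: fresh YPD growth medium. Doses: single dose. Incubation: static 4 h at 37 °C with compound, 1 h detection. Measured by: luminescent adenylate kinase detection reagent. Read-out: signal increase indicating cell lysis. Benchmarks: Clomiphene.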
# FGF22 binding – FGF22 (human) thermal shift binding | Q9HCT0 | recombinant FGF22 thermal shift, SYPRO orange fluorescence; percent of sucrose octasulfate shift, DMSO zero | activity (Tm shift, normalised), % at 9.99 µM | 340,000 compounds, 1.5% hits;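 active = mean Tm shift, scaled 0 neutral to 100 positive control, at about 1.3% or above, every replicate too, limit read from the data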
# Target sequence (Q9HCT0 whole entry, looked up): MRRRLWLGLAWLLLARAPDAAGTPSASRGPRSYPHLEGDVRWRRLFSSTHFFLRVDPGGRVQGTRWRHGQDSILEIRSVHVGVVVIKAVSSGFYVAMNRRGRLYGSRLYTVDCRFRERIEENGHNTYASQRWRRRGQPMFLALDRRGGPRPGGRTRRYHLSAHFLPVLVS
# * hit, by the source's call; · = not tested or not shown; ! = not confirmed by another sample. An excerpt weighted towards active compounds, which were near 2.9% of everything screened.
SMILES,PGC1a acetyl inh,Vif imaging,rRNA inh HTS,PglD DTNB,Cneo AK release,FGF22 binding
O=S(=O)(N[C@H]1CC[C@H](CCn2cc(-c3ccccn3)nn2)O[C@@H]1CO)c1cccc(Cl)c1,-0.3,·,-2.6,4.9,3.8,-0.5
COc1ccc(F)cc1-c1cc(NC(C)=O)c2ncc(-c3cc(OC)c(OC)c(OC)c3)n2c1,-5.0,67.6*,-0.9,-4.2,0.7,0.1
Cc1ccc(S(=O)(=O)N2CCN(C(=O)c3c(-c4ccccc4)noc3C)CC2)cc1,-37.6,51.9*,10.1,0.2,3.2,-0.1
COCCOC(=O)/C(=C/c1ccc(OC(=O)c2ccccc2)cc1)C(C)=O,-7.7,-5.7,·,5.3,-2.2,·
Cc1[nH]c2ccccc2c1C(C[N+](=O)[O-])c1cccc(O)c1 (configuration not stated),-5.9,4.0,-32.5*,·,·,0.0
C[C@H](NC(=O)[C@@H]1[C@@H](CO)[C@@H]2Cn3c(ccc(-c4ccccc4)c3=O)[C@H]1N2C)c1ccccc1,·,·,-0.3,1.6,-2.0,·
C[C@H]1CN([C@@H](C)CO)C(=O)c2cc(Br)cnc2O[C@@H]1CN(C)Cc1ccccn1,2.8,·,-0.8,3.5,107.5*,-0.3
N#Cc1cccc(-c2ccc3c(c2)[C@@H]2[C@@H](CCN2C(=O)C2CCCCC2)[C@H](CO)N3)c1,3.7,·,-25.4,-0.3,-3.2,-0.2
COc1ccc(N(CC(=O)Nc2cc(Cl)ccc2C)S(=O)(=O)c2c(C)noc2C)cc1,·,-17.1,-28.9*,4.1,-0.7,0.4
COc1cc2c(c(OC)c1OC)-c1ccc(SC)c(=O)cc1C(NC(=O)C(F)(F)F)CC2 (configuration not stated),6.2,-2.4,6.6,·,·,-0.2
C=CCC(=O)NC1CC(C)(C)Cc2c1cnn2-c1ccccc1C (configuration not stated),·,-3.4,-3.2,-3.3,0.1,-0.2
CCOc1ccc(/C=C2\SC(=S)N(CCCC(=O)NCCCN3CCOCC3)C2=O)cc1,12.6,-4.7,-20.7*,-4.0,14.8,0.1
COc1ccc(C(=O)COC(=O)c2ccccc2O)c(OC)c1,-1.5,1.6,-17.5*,1.6,-2.5,-0.1
Cc1ccccc1OCC(=O)Nc1ccccc1-c1ccccc1,-12.9,-2.7,-38.1*,·,·,0.1
CN1CCN(CCCN(Cc2ccco2)C(=S)Nc2ccc(Cl)cc2)CC1,-22.5,-11.0,24.4,·,·,42.9*
Oc1ccc(Br)cc1-c1ccnn1-c1ccccc1,-45.5,-5.7,-39.0*,-7.0,0.5,-0.1
Cc1nnc(SCC(=O)N(C)C2CCCCC2)s1,-8.9,4.9,7.2,·,·,43.5*
CCOc1cc(C(=O)N=c2sccn2C)ccc1OC(F)F,·,3.1,-26.2*,2.7,-0.3,-0.1
CCNC(=O)CC1C(=O)N(c2ccc(F)cc2)C(=O)N1Cc1ccccn1 (configuration not stated),7.9,8.2,·,5.7,6.4,·
CC(C)CN1C(=O)c2ccc(C(=O)Nc3ccccc3C(=O)O)cc2C1=O,-1.3,-1.0,-19.0,-9.4,-4.3,-0.1
C[C@H](CO)N1C[C@H](C)[C@H](CN(C)S(=O)(=O)c2ccc(F)cc2)Oc2c(NC(=O)CCCCCC(=O)Nc3ccccc3N)cccc2C1=O,-3.0,·,0.3,·,·,-0.2
Cc1noc(C)c1NC(=O)Nc1ccc2c(c1)CC(=O)N([C@@H](C)CO)C[C@H](C)[C@@H](CN(C)S(=O)(=O)c1cn(C)cn1)O2,1.5,·,1.9,0.9,-2.0,-0.3
O=C(N[C@H]1CC[C@@H](CCNC(=O)C2CCOCC2)O[C@H]1CO)c1ccccn1,-2.7,·,2.0,-2.5,3.7,0.0
COC(=O)C[C@H]1CC[C@H]2[C@@H](COc3ccc(NC(=O)c4cncs4)cc3C(=O)N2C)O1,0.7,·,1.1,-1.8,1.9,0.0
CC1=C(C(=O)OCC(Br)(Br)Br)C(c2cccc([N+](=O)[O-])c2)NC(=O)N1CCCC(=O)O (configuration not stated),·,0.4,-19.9*,-1.5,1.5,-0.1
SMILES,PGC1a acetyl inh,Vif imaging,rRNA inh HTS,PglD DTNB,Cneo AK release,FGF22 binding
O=C(O)CCc1ccc(S(=O)(=O)Nc2ccc(OCc3ccccc3)cc2)cc1,13.1,10.0,-5.2,3.6,-2.7,-0.3
COc1ccc(NC(=O)CSc2nc3ccccc3c(=O)n2CCCN2CCC(C)CC2)c(OC)c1,-0.1,5.6,-9.5,5.9,0.2,42.6
Nc1[nH]c(C(=O)c2ccccc2)c(-c2ccc(Cl)cc2Cl)c1C(=O)c1ccc(Cl)cc1,·,·,-9.2,·,·,0.1
Cc1ccc(C)c(CSCc2nc3ccccc3[nH]2)c1,-4.3,-2.7,-34.4,5.7,-3.5,-0.3
CN1CCN(CC(=O)N2CCn3c4c(c5cc(C6CCCCC6)ccc53)CCCC42)CC1 (configuration not stated),-14.7,98.0*,·,-7.4,8.4,·
CCCn1c(N)c(N(CCOC)C(=O)c2ccc(-c3ccccc3)cc2)c(=O)[nH]c1=O,-1.9,-1.5,2.1,-1.5,-1.1,-0.1
COCC(=O)Nc1ccc2c(c1)C(=O)N(C)C[C@H](OC)[C@H](C)CN(Cc1ccccn1)[C@@H](C)CO2,-10.1,·,0.7,-2.7,6.6,·
Oc1cccc(Nc2nc(O)c(/C=C3\C=Nc4ccccc43)s2)c1,2.3,56.8*,-55.0,-6.5,-5.0,0.4
COc1cc2c(cc1OC)C(c1c(Cl)cccc1Cl)NC(=O)C2 (configuration not stated),·,13.1,4.4,1.7,-0.7,-0.1
O=C(CSc1ccccc1)NCCCN1CCOCC1,-2.4,1.0,·,-6.4,-3.9,·
O=C1CCN(Cc2ccccc2)C(=O)N1,0.4,-0.1,11.6,-7.4,0.1,0.1
Cc1c(C(=O)Nc2ccccc2F)cnn1-c1ccccc1,13.6,-0.5,-10.9,7.8,-6.1,-0.2
Cc1noc(C)c1S(=O)(=O)Nc1ccc2c(c1)C(=O)N([C@@H](C)CO)C[C@@H](C)[C@@H](CN(C)S(=O)(=O)c1ccc(F)cc1)OCCCC[C@@H](C)O2,-3.9,·,-0.1,2.6,1.8,0.0
CCOC(=O)c1nc(C)sc1-c1ccnn1S(=O)(=O)c1ccc(Cl)cc1Cl,·,-13.6,-28.8*,·,·,-0.2
O=c1oc2ccccc2c(NCc2ccc(Cl)cc2)c1[N+](=O)[O-],-11.2,-4.5,-38.7*,4.8,-17.1,0.2
Cc1c(NS(=O)(=O)c2ccc(Cl)c(C(=O)OCC(=O)NCc3ccco3)c2)c(=O)n(-c2ccccc2)n1C,3.3,0.8,·,8.9,1.1,44.0*
O=c1[nH]cnc2c1c(-c1ccccc1)cn2-c1ccccc1,-14.5,1.6,-30.5*,-2.0,-3.1,-0.2
CC1(Cc2ccccc2Cl)C(=O)Nc2c(Cl)cccc21 (configuration not stated),-27.0,7.5,-65.0,-3.0,-6.4,-0.2
C[C@H](CO)N1C[C@H](C)[C@H](CN(C)Cc2ccc(Oc3ccccc3)cc2)Oc2ccc(NC(=O)c3ccncc3)cc2CC1=O,-7.5,·,-11.3,0.1,-1.8,-0.2
c1ccc(-c2nc(C3CCCCC3)no2)cc1,-5.1,21.6,·,-6.3,0.6,·
CO[C@H]1CN(C)C(=O)c2cc(NC(=O)C3CCC3)ccc2OC[C@@H](C)N(Cc2ccccn2)C[C@H]1C,-5.4,·,-0.2,·,·,·

# Source: PubChem (Broad Institute)
